{"source": "ChEMBL document CHEMBL2434964", "about": "“Novel 1H-pyrrolo[2,3-b]pyridine derivative nortopsentin analogues: synthesis and antitumor activity in peritoneal mesothelioma experimental models” (J Med Chem, 2013)", "key": {"STO [1]": {"system": "STO", "assay": "Induction of apoptosis in human STO cells assessed as chromatin condensation at IC50 by fluorescence microscopy relative to control", "type": "functional, cell-based", "conditions": "TDE = time-dependent effect"}, "[2]": {"assay": "Cytotoxicity against human W138 cells assessed as growth inhibition after 72 hrs by MTS assay", "type": "cell-based", "conditions": "WI-38, 72 h", "procedure,_shortened": "(§1)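 Log-phase cells, 4500 per well, plated 24 h, then given 0.1–100 μM compound for 72 h; vehicle (DMSO) controls. MTS read-out at 490 nm as % of DMSO-treated cells. IC50 taken graphically from the dose-response curve. Eight replicates; mean ± SD of at least three independent experiments.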"}, "Homo sapiens": {"species": "Homo sapiens", "assay": "(§2) Cytotoxicity against human cells Meso2 assessed as growth inhibition after 72 hrs by MTS assay", "type": "functional, cell-based", "procedure,_shortened": "as §1"}, "[3]": {"assay": "as §2", "type": "functional, cell-based", "conditions": "Meso2, 72 h", "procedure,_shortened": "as §1"}, "Mus musculus [4]": {"system": "Mus musculus", "assay": "Toxicity in athymic nude mouse xenografted with human STO cells assessed as mortality at 50 mg/kg, ip qd for 4 to 5 days per week for 3 weeks measured on day 17 post dose", "type": "organism-based", "design": "dose 50 mg/kg, route intraperitoneal", "conditions": "in vivo", "procedure,_shortened": "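Female athymic Swiss nude mice, 8-10 weeks old, given 10⁷ exponentially growing STO cells s.c. in the right flank. Dosing i.p. qdx4-5/wx3w, starting the day after cell injection. Toxicity was scored as body weight loss and lethal toxicity, reported as toxic deaths per treated group (n=8). Deaths in treated mice before the first control death were counted as toxic.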"}, "STO [5]": {"system": "STO", "assay": "Induction of apoptosis in human STO cells assessed as DNA fragmentation at IC50 by fluorescence microscopy relative to control", "type": "functional, cell-based", "conditions": "TDE = time-dependent effect"}, "Meso2 [6]": {"system": "Meso2", "assay": "Potentiation of paclitaxel-induced cytotoxicity in human Meso2 cells assessed as inhibition of cell survival at 2 to 8 uM after 72 hrs by MTS assay", "type": "functional, cell-based", "procedure,_shortened": "(§3)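 Paclitaxel given for 24 h, then test compound added for 72 h more. Fixed paclitaxel:compound ratios were 1:100 in STO and 1:333 in MesoII. Survival by MTS at 490 nm. Expected additive effect taken as the product of single-agent effects. Interaction scored by Chou–Talalay combination index (<1 synergy).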"}, "[7]": {"assay": "Cell cycle arrest in human Meso2 cells assessed as accumulation at G2/M phase at IC50 after 72 hrs by propidium iodide staining-based FACS-flow cytometry relative to control", "type": "functional"}, "[8]": {"assay": "Cell cycle arrest in human Meso2 cells assessed as accumulation at G2/M phase at IC50 after 48 hrs by propidium iodide staining-based FACS-flow cytometry relative to control", "type": "functional"}, "[9]": {"assay": "Cell cycle arrest in human Meso2 cells assessed as reduction of cells at G1 phase at IC50 after 48 to 72 hrs by propidium iodide staining-based FACS-flow cytometry relative to control", "type": "functional"}, "[10]": {"assay": "Cell cycle arrest in human STO cells assessed as accumulation at G2/M phase at IC50 after 48 hrs by propidium iodide staining-based FACS-flow cytometry relative to control", "type": "functional"}, "[11]": {"assay": "Cell cycle arrest in human STO cells assessed as accumulation at G2/M phase at IC50 after 72 hrs by propidium iodide staining-based FACS-flow cytometry relative to control", "type": "functional"}, "Meso2 [12]": {"system": "Meso2", "assay": "Induction of apoptosis in human Meso2 cells assessed as increase in caspase 3 activation at 4 to 8 uM hrs by DEVD-pNA substrate-based spectrofluorometric analysis in presence of paclitaxel", "type": "functional, cell-based"}, "Meso2 [13]": {"system": "Meso2", "assay": "Induction of apoptosis in human Meso2 cells assessed as DNA fragmentation at IC50 by fluorescence microscopy relative to control", "type": "functional, cell-based", "conditions": "TDE = time-dependent effect"}, "STO [14]": {"system": "STO", "assay": "Induction of apoptosis in human STO cells assessed as inhibition of survivin phosphorylation at Thr34 at IC50 by Western blotting analysis", "type": "functional, cell-based"}, "[15]": {"assay": "Antitumor activity against human STO cells xenografted in athymic nude mouse assessed as tumor volume inhibition at 50 mg/kg, ip qd for 4 to 5 days per week for 3 weeks measured on day 17 post dose", "type": "functional", "conditions": "route intraperitoneal", "procedure,_shortened": "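Female athymic Swiss nude mice, 8-10 weeks old; 10⁷ exponentially growing STO cells injected s.c. into right flank. Dosing i.p. qdx4-5/wx3w, starting the day after cell injection. Tumor volume = d²xD/2. TVI% = 100-(mean TV treated/mean TV control x 100), read 17 days after end of treatment (day 35). Two-tailed Student's t test.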"}, "STO [16]": {"system": "STO", "assay": "Potentiation of paclitaxel-induced cytotoxicity in human STO cells assessed as inhibition of cell survival at 0.15 to 0.6 uM after 72 hrs by MTS assay", "type": "functional, cell-based", "procedure,_shortened": "as §3"}, "STO [17]": {"system": "STO", "assay": "Induction of apoptosis in human STO cells assessed as increase in caspase 3 activation at 0.3 to 0.6 uM hrs by DEVD-pNA substrate-based spectrofluorometric analysis relative to control", "type": "functional, cell-based"}, "[18]": {"molecular_target": "Glycogen synthase kinase-3 beta (Homo sapiens, UniProt P49841)", "sequence (P49841 whole entry)": "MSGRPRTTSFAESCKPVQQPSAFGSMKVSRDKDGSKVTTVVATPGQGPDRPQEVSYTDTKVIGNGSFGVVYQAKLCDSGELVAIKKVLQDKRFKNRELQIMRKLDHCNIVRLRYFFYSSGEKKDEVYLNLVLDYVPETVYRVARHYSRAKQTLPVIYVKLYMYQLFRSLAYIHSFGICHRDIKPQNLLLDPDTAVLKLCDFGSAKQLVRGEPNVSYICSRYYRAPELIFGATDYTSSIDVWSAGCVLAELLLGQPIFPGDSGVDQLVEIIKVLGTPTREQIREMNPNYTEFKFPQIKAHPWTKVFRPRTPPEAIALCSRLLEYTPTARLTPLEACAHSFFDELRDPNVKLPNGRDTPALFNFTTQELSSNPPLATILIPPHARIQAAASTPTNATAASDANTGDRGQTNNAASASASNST", "assay": "Inhibition of human GSK-3 beta after 30 mins by fluorescence assay", "procedure,_shortened": "(§4)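 Recombinant kinases (CDK1/cyclin B; GSK3β) in Omnia fluorescence assay with peptide substrate, ATP and DTT in kinase buffer, run 30 min at 30°C. Compound range 0.05-50 μM. Fluorescence read at ex 360/em 485 nm. IC50 taken graphically; mean ± SD of three independent experiments.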"}, "Mus musculus [19]": {"system": "Mus musculus", "assay": "Toxicity in athymic nude mouse xenografted with human STO cells assessed as body weight loss at 50 mg/kg, ip qd for 4 to 5 days per week for 3 weeks measured on day 17 post dose", "type": "organism-based", "design": "dose 50 mg/kg, route intraperitoneal", "conditions": "in vivo", "procedure,_shortened": "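Female athymic Swiss nude mice bearing s.c. STO flank xenografts (10⁷ cells). Dosing i.p. qdx4-5/wx3w, starting the day after cell injection. Toxicity recorded as % body weight loss and lethal toxicity. Deaths in treated mice before the first control death were counted as toxic.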"}, "[20]": {"assay": "Cell cycle arrest in human STO cells assessed as increase in sub-G1 phase accumulation at IC50 after 72 hrs by propidium iodide staining-based FACS-flow cytometry relative to control", "type": "functional"}, "[21]": {"assay": "Cell cycle arrest in human STO cells assessed as reduction of cells at G1 phase at IC50 after 48 to 72 hrs by propidium iodide staining-based FACS-flow cytometry relative to control", "type": "functional"}, "STO [22]": {"system": "STO", "assay": "Induction of apoptosis in human STO cells assessed as increase in caspase 3 activation at 0.3 to 0.6 uM hrs by DEVD-pNA substrate-based spectrofluorometric analysis in presence of paclitaxel", "type": "functional, cell-based"}, "Meso2 [23]": {"system": "Meso2", "assay": "Induction of apoptosis in human Meso2 cells assessed as chromatin condensation at IC50 by fluorescence microscopy relative to control", "type": "functional, cell-based", "conditions": "TDE = time-dependent effect"}, "Meso2 [24]": {"system": "Meso2", "assay": "Induction of apoptosis in human Meso2 cells assessed as increase in caspase 3 activation at 4 to 8 uM hrs by DEVD-pNA substrate-based spectrofluorometric analysis relative to control", "type": "functional, cell-based"}, "[25]": {"molecular_target": "Cyclin-dependent kinase 1/cyclin B1 (Homo sapiens, UniProt P06493)", "sequence (P06493 whole entry)": "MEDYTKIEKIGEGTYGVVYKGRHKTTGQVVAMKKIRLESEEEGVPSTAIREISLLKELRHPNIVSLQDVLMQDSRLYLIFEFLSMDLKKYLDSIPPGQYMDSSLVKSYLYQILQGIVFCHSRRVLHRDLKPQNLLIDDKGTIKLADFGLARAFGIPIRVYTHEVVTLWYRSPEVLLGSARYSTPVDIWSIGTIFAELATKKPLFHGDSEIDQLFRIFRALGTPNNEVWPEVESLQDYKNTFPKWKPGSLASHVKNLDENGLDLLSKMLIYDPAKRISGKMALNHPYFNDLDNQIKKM", "sequence (P14635 whole entry, further chain)": "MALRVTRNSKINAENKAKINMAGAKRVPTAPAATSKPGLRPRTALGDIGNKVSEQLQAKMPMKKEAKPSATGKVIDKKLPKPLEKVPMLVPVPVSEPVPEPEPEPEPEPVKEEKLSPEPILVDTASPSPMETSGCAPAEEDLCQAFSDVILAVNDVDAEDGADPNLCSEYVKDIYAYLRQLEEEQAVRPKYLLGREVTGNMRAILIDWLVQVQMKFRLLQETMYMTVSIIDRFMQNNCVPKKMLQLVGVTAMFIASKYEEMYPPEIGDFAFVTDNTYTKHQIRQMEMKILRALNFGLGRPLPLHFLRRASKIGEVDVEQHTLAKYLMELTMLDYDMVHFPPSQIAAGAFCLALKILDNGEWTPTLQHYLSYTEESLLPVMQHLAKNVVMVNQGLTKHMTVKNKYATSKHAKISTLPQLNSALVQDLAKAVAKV", "assay": "Inhibition of human recombinant CDK1/cyclin B after 30 mins by fluorescence assay", "type": "protein-complex assay", "procedure,_shortened": "as §4"}, "[26]": {"assay": "Cell cycle arrest in human Meso2 cells assessed as increase in sub-G1 phase accumulation at IC50 after 72 hrs by propidium iodide staining-based FACS-flow cytometry relative to control", "type": "functional"}, "[27]": {"assay": "(§5) Cytotoxicity against human STO cells assessed as growth inhibition after 72 hrs by MTS assay", "type": "functional, cell-based", "procedure,_shortened": "as §1"}, "STO [28]": {"system": "STO", "assay": "as §5", "type": "functional, cell-based", "procedure,_shortened": "as §1"}, "[29]": {"molecular_target": "Cyclin-dependent kinase 1/cyclin B1 (Homo sapiens) (UniProt P06493+P14635)", "sequence (P06493 whole entry, looked up)": "as the sequence (P06493 whole entry) above", "sequence (P14635 whole entry, looked up)": "as the sequence (P14635 whole entry, further chain) above", "assay": "Inhibition of CDK1/cyclin B in human STO cells using histone H1 as substrate assessed as histone H1 phosphorylation preincubated at IC50 by immunoprecipitate-based densitometric analysis", "type": "cell-based", "conditions": "TDE = time-dependent effect", "procedure,_shortened": "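STO cells exposed at IC50 for 24, 48 and 72 h, with DMSO controls. Lysates immunoprecipitated with anti-cyclin B1, 4 h at 4°C. Precipitates incubated 20 min at 30°C with 3 μg histone H1, MgCl₂, cold ATP and [γ32P]ATP, pH 7.5. Products run on 12% SDS gel and quantified by densitometry as % of DMSO control.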"}}, "note": "The source made the active and inactive calls. No cut-off for these calls is given here.", "data": [{"smiles": "Cn1cc(-c2csc(-c3c[nH]c4ccccc34)n2)c2cccnc21", "values": [{"measurement": "Activity", "setting": "STO [1]", "value": "tde"}, {"measurement": "IC50", "setting": "[2]", "value": "> 100", "unit": "µM"}, {"measurement": "inhibition", "setting": "Homo sapiens", "value": "Dose-dependent effect"}, {"measurement": "IC50", "setting": "[3]", "value": 4.11, "unit": "µM"}, {"measurement": "Activity", "setting": "Mus musculus [4]", "value": "Non-toxic"}, {"measurement": "Activity", "setting": "STO [5]", "value": "tde"}, {"measurement": "inhibition", "setting": "Meso2 [6]", "value": "Active"}, {"measurement": "Activity", "setting": "[7]", "value": 41.9, "unit": "%"}, {"measurement": "Activity", "setting": "[8]", "value": 33.3, "unit": "%"}, {"measurement": "Activity", "setting": "[9]", "value": "Active"}, {"measurement": "Activity", "setting": "[10]", "value": 33.3, "unit": "%"}, {"measurement": "Activity", "setting": "[11]", "value": 41.9, "unit": "%"}, {"measurement": "Activity", "setting": "Meso2 [12]", "value": "Active"}, {"measurement": "Activity", "setting": "Meso2 [13]", "value": "tde"}, {"measurement": "inhibition", "setting": "STO [14]", "value": "Active"}, {"measurement": "inhibition in vivo at 50 mg/kg", "setting": "[15]", "value": 75, "unit": "%"}, {"measurement": "inhibition", "setting": "STO [16]", "value": "Active"}, {"measurement": "Activity", "setting": "STO [17]", "value": "Active"}, {"measurement": "IC50", "setting": "[18]", "value": 40.2, "unit": "µM"}, {"measurement": "Activity", "setting": "Mus musculus [19]", "value": 1, "unit": "%"}, {"measurement": "Activity", "setting": "[20]", "value": 25.8, "unit": "%"}, {"measurement": "Activity", "setting": "[21]", "value": "Active"}, {"measurement": "Activity", "setting": "STO [22]", "value": "Active"}, {"measurement": "Activity", "setting": "Meso2 [23]", "value": "tde"}, {"measurement": "Activity", "setting": "Meso2 [24]", "value": "Active"}, {"measurement": "IC50", "setting": "[25]", "value": 0.75, "unit": "µM"}, {"measurement": "Activity", "setting": "[26]", "value": 19.9, "unit": "%"}, {"measurement": "IC50", "setting": "[27]", "value": 0.33, "unit": "µM"}, {"measurement": "inhibition", "setting": "STO [28]", "value": "Dose-dependent effect"}, {"measurement": "inhibition", "setting": "[29]", "value": "tde"}]}]}
